Screening results deposited in PubChem by several laboratories.
XiGFP reactiv: X-chromosome reactivation activator; XiGFP mouse fibroblasts, % GFP-positive cells imaging, 3 d; cells co-treated with 5-aza-dC sensitizer; scaled so ellipticine positive control = 100%; activation, % at 7.58 µM; 360,000 compounds, 0.055% hits;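 active means mean normalized replicate activation at least 10% and every replicate at or above 10%; inconclusive means only one of the two criteria met; inactive means mean below 10% and not all replicates reach 10%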;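 further: 0% = median of on-plate neutral control wells and 100% = ellipticine 6 µM median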
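Material: SV40-immortalized XiGFP fibroblast cells, line 68-5-11 | Buffer or medium: DMEM containing 5-aza-dC | Dosing: One concentration, pinned | Times: 3 d treatment, 15 min room-temperature fixation | Controls: Ellipticine 6 µM positive control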
Myeloid diff 2: myeloid differentiation induction; AID 624256; 360,000 compounds, 1% hits; ER-HoxA9 myeloid progenitors, lysozyme-GFP differentiation, flow cytometry; calls only at 10 µM;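 active means normalized GFP-positive differentiation at or above the plate's own cutoff, the solvent-only control mean plus 3 SD; inconclusive means no clear call, values can overlap the other calls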;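 further: cells exposed to compound for four days before flow analysis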
ABCB6 inh 2: blocks the human ABCB6 transporter. K562-ABCB6 porphyrin accumulation, flow cytometry, 1 h; stronger effect = lower value. fluorescence ratio to DMSO, % at 10 µM. 360,000 compounds, 0.19% hits;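 active means fluorescence ratio to DMSO below 75%, the collection mean minus 3 SD; inconclusive means too few cells collected in the well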;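 further: signal is porphyrin accumulated inside mitochondria; 100% equals median channel fluorescence of DMSO control wells; lower ratio means ABCB6 inhibition with less porphyrin fluorescence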
Target sequence (Q9NP58 whole entry, looked up): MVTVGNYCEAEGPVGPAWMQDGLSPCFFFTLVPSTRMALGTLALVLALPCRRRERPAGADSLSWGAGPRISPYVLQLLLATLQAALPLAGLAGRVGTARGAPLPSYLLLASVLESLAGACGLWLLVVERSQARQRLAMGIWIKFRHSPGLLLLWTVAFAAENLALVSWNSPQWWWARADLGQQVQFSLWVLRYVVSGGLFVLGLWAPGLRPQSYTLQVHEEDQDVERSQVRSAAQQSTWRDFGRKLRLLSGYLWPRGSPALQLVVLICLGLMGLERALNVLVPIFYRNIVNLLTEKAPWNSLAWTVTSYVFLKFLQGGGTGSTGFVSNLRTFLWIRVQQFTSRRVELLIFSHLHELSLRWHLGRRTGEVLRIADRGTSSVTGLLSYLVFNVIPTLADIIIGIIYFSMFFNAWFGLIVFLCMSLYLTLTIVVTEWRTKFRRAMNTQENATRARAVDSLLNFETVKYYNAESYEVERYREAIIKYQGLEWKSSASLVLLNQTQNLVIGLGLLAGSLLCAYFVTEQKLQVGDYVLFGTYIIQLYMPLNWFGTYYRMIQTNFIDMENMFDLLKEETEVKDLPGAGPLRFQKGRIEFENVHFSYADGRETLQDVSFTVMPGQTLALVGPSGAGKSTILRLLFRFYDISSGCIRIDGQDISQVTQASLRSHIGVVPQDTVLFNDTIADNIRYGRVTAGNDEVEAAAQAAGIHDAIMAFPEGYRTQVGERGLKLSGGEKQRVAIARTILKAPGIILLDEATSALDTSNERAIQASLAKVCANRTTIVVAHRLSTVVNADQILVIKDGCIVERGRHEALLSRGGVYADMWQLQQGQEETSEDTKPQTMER
The depositor's hits bear a star; i = inactive; ? = inconclusive; nt = no result shown; + = active, no number. The entries come from a sample that favours hits as a whole.

SMILES	XiGFP reactiv	Myeloid diff 2	ABCB6 inh 2
CN(C)C(=O)[C@H]1[C@H](CO)[C@H]2Cn3c(ccc(C4=CCCCC4)c3=O)[C@@H]1N2Cc1ccccc1	1	nt	nt
S=C(NCC1CCCO1)Nc1cc(Cl)c(Cl)cc1Cl (stereo not given)	0	i	98
O=C(C[C@@H]1CC[C@H](NC(=O)CCN2CCCCC2)[C@@H](CO)O1)Nc1ccc(-c2ccccc2)cc1	0	nt	nt
CC(C)NC(=O)Nc1ccc2c(c1)C(=O)N([C@@H](C)CO)C[C@@H](C)[C@H](CN(C)S(=O)(=O)c1cccs1)O2	-1	nt	nt
C[C@@H]1CN([C@@H](C)CO)S(=O)(=O)c2ccc(C3=CCCC3)cc2O[C@@H]1CN(C)Cc1ccccn1	-1	nt	nt
O=C(c1cccc([N+](=O)[O-])c1)N1CCN(c2cccc(Cl)c2)CC1	0	+	98
COc1ccc(CN(C)C[C@@H]2Oc3ccc(NC(=O)Nc4c(C)noc4C)cc3C(=O)N([C@@H](C)CO)C[C@@H]2C)cc1	-1	nt	nt
CC1=Nc2ccccc2/C1=C\c1nc(-c2ccc(C(F)(F)F)cc2)oc1O	nt	+	557
COc1cc2nc(/C=C/c3ccc(N(C)C)cc3)sc2cc1SC	4	+	208
O=C(C[C@H]1C=C[C@H](NC(=O)c2cccnc2)[C@H](CO)O1)NCc1ccncn1	1	nt	nt
CO[C@@H]1CN(C)C(=O)c2cc(NC(=O)C3CCC3)ccc2OC[C@@H](C)N(C(=O)c2ccccc2)C[C@H]1C	0	nt	nt
c1ccc2c(C[C@@H]3CNCCN3CC3CCCCC3)cccc2c1	0	+	99
Cc1ccc(C(=O)NNC2=Nc3cccc4cccc2c34)cc1	0	i	96
Cc1cc(C)c(S(=O)(=O)NC2CCN(Cc3ccccc3)CC2)c(C)c1	0	i	97
CCn1c(SCC(=O)c2c[nH]c3ccccc23)nnc1-c1cccs1	nt	+	147
CC1CCN(S(=O)(=O)c2ccc3c(c2)C(=NO)c2cc(S(=O)(=O)N4CCC(C)CC4)ccc2-3)CC1	nt	?	70*
COc1cc(/C=C2\SC(=Nc3ccccc3)N(CCc3c[nH]c4ccccc34)C2=O)ccc1OC(C)C(=O)O (stereo not given)	nt	i	73*
CCN1C(=O)/C(=C2/Sc3ccc(OC)cc3N2C)SC1=Nc1ccc(OC)cc1	0	i	102
CN(C)CC(=O)Nc1ccc2c(c1)[C@H]1C[C@@H](CC(=O)NCC3CC3)O[C@@H](CO)[C@H]1O2	0	nt	nt
CC(C)c1cc(C(=O)Nc2cc(Br)ccc2O)no1	nt	i	96
C=CC[n+]1ccn(-c2nc3ccccc3nc2[N-]S(=O)(=O)c2cccs2)c1	0	+	93
CCOc1ccc(/C=C2\SC(=S)N(CCC(=O)Nc3ccccc3C(=O)O)C2=O)cc1	0	+	127
Oc1ccccc1-c1nnc(COc2ccccc2)o1	0	i	104
CCOC(=O)C1Nc2ccccc2C2C(O)C(O)CC12 (stereo not given)	0	+	154
Cc1c(NC(=O)NCc2ccccc2)c(=O)n(-c2ccccc2)n1C	nt	i	95
SMILES	XiGFP reactiv	Myeloid diff 2	ABCB6 inh 2
O=C(CN(C(=O)Cn1nnc(-c2ccccc2F)n1)c1cccc2c1CCCC2)NCc1ccccc1	nt	+	90
C[C@H]1CN([C@@H](C)CO)C(=O)c2cc(-c3cncnc3)cnc2O[C@H]1CN(C)C(=O)c1cccc(F)c1	-1	nt	nt
O=[N+]([O-])c1ccc(N/N=C/c2sc(N3CCOCC3)nc2-c2ccccc2)c(S(=O)(=O)Nc2ccccc2Cl)c1	0	i	i
NC(=O)CSCc1nc2ccccc2s1	nt	i	125
OC[C@@H]1CN(Cc2ccc(-c3ccccc3)cc2)C[C@H](n2cnc3c(NCc4ccco4)ncnc32)O1	0	i	98
Cc1ccccc1OCC(=O)Nc1ccccc1CO	nt	i	83
CS(=O)(=O)N1[C@@H](C#N)[C@@H](c2ccccc2-c2ccccc2F)[C@@H]1CO	0	nt	nt
COc1ccc2c3c([nH]c2c1)[C@@H](CO)N(C(=O)C1CCCCC1)CC31CCN(C)CC1	0	nt	nt
CCN(CC)S(=O)(=O)c1cccc(N2CC(O)=C(c3ccccc3)C2=N)c1	0	i	97
C[C@@H]1CN([C@H](C)CO)C(=O)c2cccc(NS(=O)(=O)c3ccc(Cl)cc3)c2O[C@H]1CN(C)C	0	nt	nt
C/C(=N/Nc1nc(-c2ccccc2F)nc2ccccc12)c1ccccc1O	0	+	106
Nc1ccc(C2=Nc3cccc4cccc(c34)N2)cc1	0	i	104
CC(=O)Nc1ccc(S(=O)(=O)NNC(=S)NCc2ccco2)cc1	0	+	95
C(#Cc1ccccc1)C[N+]1(CC#Cc2cccc3ccccc23)CCCC1	0	i	98
Cc1ccc(S(=O)(=O)N(C)C[C@@H]2OCCCC[C@H](C)Oc3ccc(NC(=O)Nc4cccc5ccccc45)cc3C(=O)N([C@H](C)CO)C[C@H]2C)cc1	0	nt	nt
Cc1ccc(NC(=O)C(C)OC(=O)c2ccc(NC(=O)CC#N)cc2)cc1S(=O)(=O)N1CCOCC1 (stereo not given)	0	i	94
C[C@H](CO)N1C[C@H](C)[C@H](CN(C)CC2CCOCC2)Oc2cc(C3=CCCC3)ccc2S1(=O)=O	-1	nt	nt
CC(Cc1ccccc1)=NNS(=O)(=O)c1ccc([N+](=O)[O-])cc1	0	i	96
COCC(=O)N1[C@@H](CO)[C@H](c2ccccc2)[C@@H]1CN(C)C(=O)c1cccnc1	0	nt	nt
CCSC1=N/C(=C\c2ccc(C(=O)O)cc2)C(=O)S1	nt	i	91
COc1ccccc1NC(=S)NC1CCCC1	0	i	92
COc1ccc(S(=O)(=O)Nc2ccc3c(c2)CC(=O)N([C@H](C)CO)C[C@@H](C)[C@@H](CN(C)S(=O)(=O)c2cccs2)O3)cc1	0	nt	nt
O=c1[nH]c2cc3ccccc3cc2nc1-c1nnnn1C1CCCC1	0	+	104
Cc1nc(S/C(=C/c2ccc(-c3cccc(Cl)c3)o2)C(=O)O)n[nH]1	nt	+	126
NS(=O)(=O)c1ccc(NC(=O)CN2CCc3ccccc32)cc1	0	i	99
SMILES	XiGFP reactiv	Myeloid diff 2	ABCB6 inh 2
N#Cc1c(NC(=O)c2cccnc2)sc2c1CCC2	nt	+	88
C[C@@H]1CCCCO[C@@H](CN(C)C(=O)Cc2ccccc2)[C@H](C)CN([C@H](C)CO)C(=O)c2cc(NC(=O)Nc3ccccc3)ccc2O1	0	nt	nt
O=C(c1ccc(Cl)s1)N1CCCC1	nt	+	102
CCOC(=O)c1ccc(-n2c(N)c(C(=O)NCC3CCCO3)sc2=S)cc1 (stereo not given)	nt	i	100
Cc1ccc2c(C)c(C(=O)Nc3c(C)n(C)n(-c4ccccc4)c3=O)oc2c1	nt	i	96
C(=NN=Cc1c[nH]c2ccccc12)c1c[nH]c2ccccc12	0	i	96
COc1ccc(-c2ccc3c(c2)O[C@H](CN(C)C(C)=O)[C@@H](C)CN([C@H](C)CO)S3(=O)=O)cc1	-1	nt	nt
CCOc1[nH]n(-c2ccc(Cl)cc2)c(=O)c1C=Nc1ccc(OC)cc1	nt	+	92
Cc1ccccc1CN(C)C[C@H]1OCc2cn(nn2)CCCC(=O)N([C@@H](C)CO)C[C@@H]1C	0	nt	nt
O=C(Cc1cccc(NC(=O)C2CCN(C(=O)C3CCC3)CC2)c1)Nc1cccc(C(=O)N2CCOCC2)c1	0	i	106
